Experimental data: ChEMBL document CHEMBL1148609, “Orally active purine-based inhibitors of the heat shock protein 90” (J Med Chem, 2006)
Calls of active or inactive are those of the source. The rule behind the calls is not given here.

Experiments:
MCF7 = assay: Growth inhibition in breast cancer MCF7 cell line by MTS assay; assay type: functional, cell-based; conditions: Homo sapiens
Procedure, shortened: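 MCF-7 breast cancer cells exposed to compound for 5 days, then MTS added and formazan read at 490 nm. […] Values are the mean of at least three independent observations.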

[1] = Half life in BALB/c mice at 10 mg/kg, iv; assay type: ADME, organism-based; design: dose 10 mg/kg, route intravenous; conditions: mouse, in vivo
Procedure, shortened: (§1)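 Balb/C mice, three dosed orally by gavage (5-20 mL/kg) and three intravenously; H3PO4 salts formulated as a phosphatidylcholine/water dispersion. Six blood samples collected, the last 4 h postdose. Plasma levels measured by HPLC (detection limit 0.5 µg/mL).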

[2] = Volume of distribution in BALB/c mice at 10 mg/kg, iv; assay type: ADME, organism-based; design: dose 10 mg/kg, route intravenous; conditions: mouse, in vivo, read-out: Vdss; procedure, shortened: as §1
[3] = Cmax in BALB/c mice at 100 mg/kg, po; assay type: ADME, organism-based; design: dose 100 mg/kg, route oral; conditions: mouse, in vivo; procedure, shortened: as §1
[4] = Tmax in BALB/c mice at 100 mg/kg, po; assay type: ADME, organism-based; design: dose 100 mg/kg, route oral; conditions: mouse, in vivo; procedure, shortened: as §1
Mus musculus [5] = assay: (§2) AUC in BALB/c mice at 100 mg/kg, po; assay type: ADME, organism-based, Plasma; design: dose 100 mg/kg, route oral; conditions: in vivo; procedure, shortened: as §1
[6] = Half life in BALB/c mice at 100 mg/kg, po; assay type: ADME, organism-based; design: dose 100 mg/kg, route oral; conditions: mouse, in vivo; procedure, shortened: as §1
Mus musculus [7] = assay: (§3) Bioavailability in BALB/c mice at 100 mg/kg, po; assay type: ADME, organism-based; conditions: in vivo; procedure, shortened: as §1
Mus musculus [8] = assay: Tumor growth inhibition in murine xenograft model using N87 stomach cancer cell line at 200 mg/kg/day, po; assay type: functional, organism-based; conditions: NCI-N87
Procedure, shortened: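 Female nu/nu athymic mice, 6-8 weeks old, implanted sc in the flank with N87 tumor fragments (~2 mm³) or 5 × 10⁶ cells. Established tumors of 50-200 mm³ used, n = 6-10 per group. H3PO4 salt given orally at 1 × 200 or 2 × 100 mg/kg/day, 5 days/week; vehicle-dosed controls. Caliper volumes (l × w²)/2 taken twice weekly.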

Mus musculus [9] = assay: Upregulation of Hsp70 in murine N87 xenograft model at (2*200 mg/kg/day), po; assay type: functional, organism-based
[10] = Clearance in BALB/c mice at 10 mg/kg, iv; assay type: ADME, organism-based; design: dose 10 mg/kg, route intravenous; conditions: mouse, in vivo; procedure, shortened: as §1
[11] = as §2; assay type: ADME, organism-based, Plasma; design: dose 100 mg/kg, route oral; conditions: BALB/c, mouse, plasma; procedure, shortened: as §1
[12] = as §3; assay type: ADME, organism-based; conditions: BALB/c, mouse, in vivo; procedure, shortened: as §1
Mus musculus [13] = assay: Degradation of pHER2 in murine N87 xenograft model at (2*200 mg/kg/day), po; assay type: functional, organism-based
Procedure, shortened: (§4)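 Mice bearing N87 gastric tumor xenografts (high HER-2) given the H3PO4 salt orally at 2 × 200 or 2 × 100 mg/kg/day for 3 days. Reference arm received 17-AAG ip at 90 mg/kg once daily. Animals sacrificed 24 h after the last dose and client proteins in tumor lysates assessed by Western blot.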

Mus musculus [14] = assay: Degradation of pAKT in murine N87 xenograft model at (2*200 mg/kg/day), po; assay type: functional, organism-based; procedure, shortened: as §4
Mus musculus [15] = assay: Degradation of pRaf in murine N87 xenograft model at (2*200 mg/kg/day), po; assay type: functional, organism-based; procedure, shortened: as §4
Mus musculus [16] = assay: Degradation of HER2 in murine N87 xenograft model at (2*200 mg/kg/day), po; assay type: functional, organism-based; procedure, shortened: as §4
Mus musculus [17] = assay: Degradation of PI3K in murine N87 xenograft model at (2*200 mg/kg/day), po; assay type: functional, organism-based; procedure, shortened: as §4
Mus musculus [18] = assay: Degradation of HER2 in A549 tumor xenograft at 200 mg/kg, po; assay type: functional, organism-based; design: dose 200 mg/kg
Procedure, shortened: (§5)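 Female nu/nu athymic mice (6-8 weeks old) carrying subcutaneous A549 lung cancer xenografts received a single oral gavage dose of the H₃PO₄ salt (200 mg/kg), formulated as a phosphatidylcholine/water dispersion. Mice were sacrificed at 6, 24 or 48 h, and tumors were harvested. HER-2, pHER-2, pAKT, pRaf and Hsp70 levels were assessed by Western blot.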

Mus musculus [19] = assay: Upregulation of Hsp70 in A549 tumor xenograft at 200 mg/kg, po; assay type: functional, organism-based; design: dose 200 mg/kg; procedure, shortened: as §5
A549 = assay: Degradation of pHER2 in A549 tumor xenograft at 200 mg/kg, po; assay type: functional, organism-based; design: dose 200 mg/kg; conditions: Mus musculus; procedure, shortened: as §5
Mus musculus [20] = assay: Degradation of pAKT in A549 tumor xenograft at 200 mg/kg, po; assay type: functional, organism-based; design: dose 200 mg/kg; procedure, shortened: as §5
Mus musculus [21] = assay: Degradation of pRaf in A549 tumor xenograft at 200 mg/kg, po; assay type: functional, organism-based; design: dose 200 mg/kg; procedure, shortened: as §5
[22] = target: Heat shock protein HSP 90-alpha (Homo sapiens) (UniProt P07900); assay: Hsp90 inhibition measured as HER-2 degradation in MCF-7 cells

Work on C#CCCCn1c(Sc2cc(OC)c(OC)c(OC)c2Cl)nc2c(N)nc(F)nc21 yielded an IC50 (MCF7) of 1200 nM.
Work on COc1ccc(I)c(Sc2nc3c(N)ncnc3n2CCCNC(C)(C)C)c1 yielded an IC50 (MCF7) of 200 nM.
With CCC(C)NCCCn1c(Sc2cc(OC)ccc2I)nc2c(N)ncnc21 (stereo not drawn) the IC50 (MCF7) was 200 nM, the half-life [1] was 1.3 h and the Vd [2] was 3.4 L/kg. The Cmax [3] was 4800 ng/mL, the Tmax [4] was 0.5 h and the AUC (Mus musculus [5]) was 380 µg·min/mL. The half-life [6] was 0.7 h, the F (Mus musculus [7]) was 28% and the Activity (Mus musculus [8]) was “Active”.
In the case of COc1ccc(I)c(Sc2nc3c(N)ncnc3n2CCCNC(C)C)c1, the Activity (Mus musculus [9]) is reported as “Active”, the IC50 (MCF7) is reported as 600 nM and the clearance [10] is reported as 62 mL/min/kg. The half-life [1] was 4.2 h, the Vd [2] was 22 L/kg and the Cmax [3] was 4700 ng/mL. For the same molecule, the Tmax [4] was 0.5 h, the AUC [11] was 7500 ng·h/mL and the half-life [6] was 1.5 h. The bioavailability [12] was 55%, the Activity (Mus musculus [8]) was “Active” and the Activity (Mus musculus [13]) was “Active”. The Activity (Mus musculus [14]) was “Active”, the Activity (Mus musculus [15]) was “Active” and the Activity (Mus musculus [16]) was “Active”. For the same molecule, the Activity (Mus musculus [17]) was “inactive”.
CCC(CC)NCCCn1c(Sc2cc(OC)ccc2I)nc2c(N)ncnc21 showed an IC50 (MCF7) of 200 nM.
Molecule C#CCCCn1c(Sc2cc(OC)ccc2I)nc2c(N)ncnc21 has an IC50 (MCF7) of 700 nM.
With COc1ccc(I)c(Sc2nc3c(N)ncnc3n2CCNCC(C)(C)C)c1 the IC50 (MCF7) was 500 nM and the Activity (Mus musculus [8]) was “Active”.
For COc1ccc(I)c(Sc2nc3c(N)ncnc3n2CCNCC(C)C)c1, the IC50 (MCF7) was 200 nM, the Activity (Mus musculus [18]) was “Active” and the Activity (Mus musculus [19]) was “Active”. For the same molecule, the Activity (A549) was “Active”, the Activity (Mus musculus [20]) was “Active” and the Activity (Mus musculus [21]) was “Active”. For the same molecule, the IC50 [22] was 100 nM.
